Source: ChEMBL document CHEMBL1139868, “Synthesis, DNA binding, and Leishmania topoisomerase inhibition activities of a novel series of anthra[1,2-d]imidazole-6,11-dione derivatives” (J Med Chem, 2007)

How the values were obtained:
[1] = target: T1, DNA topoisomerase I (Leishmania donovani donovani) (UniProt Q9NJG8); assay: Inhibition of Leishmania donovani topoisomerase 1-induced relaxation activity assessed as recovery of supercoiled DNA at 50 uM
T1 sequence (whole entry): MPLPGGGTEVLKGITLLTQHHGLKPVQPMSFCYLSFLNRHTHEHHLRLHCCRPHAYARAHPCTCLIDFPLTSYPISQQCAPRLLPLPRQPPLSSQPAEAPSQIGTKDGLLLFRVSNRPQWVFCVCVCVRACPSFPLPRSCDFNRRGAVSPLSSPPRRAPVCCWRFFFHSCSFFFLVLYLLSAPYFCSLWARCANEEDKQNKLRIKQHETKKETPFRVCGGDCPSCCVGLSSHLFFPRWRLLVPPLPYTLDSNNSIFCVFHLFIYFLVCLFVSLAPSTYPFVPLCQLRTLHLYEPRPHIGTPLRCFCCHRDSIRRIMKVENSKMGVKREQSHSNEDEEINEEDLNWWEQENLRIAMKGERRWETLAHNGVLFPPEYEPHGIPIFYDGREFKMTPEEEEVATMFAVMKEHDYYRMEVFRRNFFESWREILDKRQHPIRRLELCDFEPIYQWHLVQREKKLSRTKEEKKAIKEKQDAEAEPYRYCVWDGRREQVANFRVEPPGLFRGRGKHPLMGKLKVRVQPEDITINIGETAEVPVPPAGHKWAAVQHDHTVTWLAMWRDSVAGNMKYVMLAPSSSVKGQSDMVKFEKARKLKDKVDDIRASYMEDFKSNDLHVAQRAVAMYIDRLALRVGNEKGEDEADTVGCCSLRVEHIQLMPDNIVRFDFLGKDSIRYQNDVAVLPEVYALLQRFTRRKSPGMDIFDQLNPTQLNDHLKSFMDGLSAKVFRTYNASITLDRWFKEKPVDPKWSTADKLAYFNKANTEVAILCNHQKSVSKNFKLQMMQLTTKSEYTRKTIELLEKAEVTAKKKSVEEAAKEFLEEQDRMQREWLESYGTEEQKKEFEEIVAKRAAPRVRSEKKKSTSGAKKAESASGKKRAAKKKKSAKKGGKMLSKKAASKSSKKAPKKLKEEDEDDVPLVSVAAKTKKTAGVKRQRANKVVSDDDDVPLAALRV

[2] = Binding affinity to double stranded poly[d[G-C)]2 DNA; conditions: Homo sapiens
Method in brief: (§1)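 UV-vis absorption titration: increasing concentrations of dsDNA (calf thymus DNA, poly[d(A-T)]2 or poly[d(G-C)]2) added to ligand in buffer. Hypochromicity and red-shift of the long-wavelength absorption band were followed. Binding constants were obtained by the half-reciprocal plot method.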

[3] = tested on: DNA; assay: Binding affinity to calf thymus double stranded DNA; assay type: nucleic-acid assay; conditions: Bos taurus; method in brief: as §1
[4] = Binding affinity to double stranded poly[d[A-T)]2 DNA; conditions: Homo sapiens; method in brief: as §1
[5] = target: T1, DNA topoisomerase I (Leishmania donovani donovani); assay: Inhibition of Leishmania donovani topoisomerase 1-induced relaxation activity assessed as recovery of supercoiled DNA at 10 uM
[6] = target: T1, DNA topoisomerase I (Leishmania donovani donovani); assay: Inhibition of Leishmania donovani topoisomerase 1-induced relaxation activity assessed as recovery of supercoiled DNA at 20 uM

Row | SMILES | inhibition [1] [%] | Ka [2] | Ka [3] | Ka [4] | inhibition [5] [%] | inhibition [6] [%]
1 | CN(C)CCCOc1ccc(-c2nc3ccc4c(c3[nH]2)C(=O)c2ccccc2C4=O)cc1 | 5 | 3 10^5/M | 2.1 10^5/M | 4.1 10^5/M | – | –
2 | O=C1c2ccccc2C(=O)c2c1ccc1nc(-c3ccccn3)[nH]c21 | 75 | – | – | – | 9 | 20
3 | O=C1c2ccccc2C(=O)c2c1ccc1nc(-c3ccc(OCCCn4cnnn4)cc3)[nH]c21 | 95 | 0.3 10^5/M | 0.5 10^5/M | 0.5 10^5/M | 80 | 92
4 | O=C1c2ccccc2C(=O)c2c1ccc1nc(-c3ccc(OCCCN4CCN(CCO)CC4)cc3)[nH]c21 | 5 | 2.2 10^5/M | 1.9 10^5/M | 3 10^5/M | – | –
5 | CCN(CC)CCCOc1ccc(-c2nc3ccc4c(c3[nH]2)C(=O)c2ccccc2C4=O)cc1 | 10 | 2.3 10^5/M | 1.9 10^5/M | 3.2 10^5/M | – | 2
6 | CN1CCN(CCCOc2ccc(-c3nc4ccc5c(c4[nH]3)C(=O)c3ccccc3C5=O)cc2)CC1 | 10 | 1.9 10^5/M | 1 10^5/M | 2.8 10^5/M | – | –
7 | O=C1c2ccccc2C(=O)c2c1ccc1nc(-c3ccc(OCCCN4CCOCC4)cc3)[nH]c21 | 92 | 0.5 10^5/M | 0.6 10^5/M | 1.1 10^5/M | 46 | 77
8 | CC[C@@]1(O)C(=O)OCc2c1cc1n(c2=O)Cc2cc3ccccc3nc2-1 | 65 | – | – | – | 39 | 55
9 | O=C1c2ccccc2C(=O)c2c1ccc1nc(-c3cccnc3)[nH]c21 | 80 | – | – | – | 9 | 15
10 | O=C1c2ccccc2C(=O)c2c1ccc1nc(-c3ccc(OCCCn4ccnc4)cc3)[nH]c21 | 91 | 0.6 10^5/M | 1.1 10^5/M | 1.8 10^5/M | 62 | 77
